Measurements reported in ChEMBL document CHEMBL4325893, “Synthesis and antibacterial profiles of targeted triclosan derivatives” (2019).
In brackets after ≈: the same amount, converted by molar mass.

Key:
Staphylococcus aureus [1] = test: Antibacterial activity against Staphylococcus aureus ATCC 6538 after 18 hrs; format: functional; settings: ATCC 6538, 18 h
How it was run: (§1)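 Broth microdilution in Nutrient Broth No. 2; stocks in ethanol diluted to 0.01–128 µg/ml (triclosan) or 0.25–256 µg/ml (glycosides). Overnight 37 °C NB2 cultures diluted 1 in 10^4 in saline and added to the dilutions. Incubation at 37 °C with agitation, OD read every 15 min; MIC is the lowest concentration preventing any OD rise after 18 h.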

Staphylococcus aureus [2] = test: Antibacterial activity against Staphylococcus aureus ATCC 6538P after 18 hrs; format: functional; how it was run: as §1
Staphylococcus aureus [3] = test: Antibacterial activity against Staphylococcus aureus ATCC 9144 after 18 hrs; format: functional; settings: ATCC 9144, 18 h; how it was run: as §1
Staphylococcus aureus [4] = test: Antibacterial activity against Staphylococcus aureus ATCC 25923 after 18 hrs; format: functional; settings: ATCC 25923, 18 h; how it was run: as §1
Staphylococcus aureus [5] = test: Antibacterial activity against Staphylococcus aureus ATCC 29213 after 18 hrs; format: functional; settings: ATCC 29213, 18 h; how it was run: as §1
Staphylococcus aureus [6] = test: Antibacterial activity against Staphylococcus aureus NCTC 13758 after 18 hrs; format: functional; settings: NCTC 13758, 18 h; how it was run: as §1
Staphylococcus aureus [7] = test: Antibacterial activity against Staphylococcus aureus OCC 104 after 18 hrs; format: functional; settings: OCC 104, 18 h; how it was run: as §1
Staphylococcus aureus [8] = test: Antibacterial activity against Staphylococcus aureus OCC 106 after 18 hrs; format: functional; settings: OCC 106, 18 h; how it was run: as §1
[9] = system: Staphylococcus epidermidis; test: Antibacterial activity against Staphylococcus epidermidis 155 after 18 hrs; format: functional; settings: Staphylococcus epidermidis, 155, 18 h; how it was run: as §1
[10] = system: Staphylococcus epidermidis; test: Antibacterial activity against Staphylococcus epidermidis ATCC 12228 after 18 hrs; format: functional; settings: ATCC 12228, 18 h; how it was run: as §1
[11] = system: Staphylococcus epidermidis; test: Antibacterial activity against Staphylococcus epidermidis ATCC 14990 after 18 hrs; format: functional; settings: ATCC 14990, 18 h; how it was run: as §1
[12] = system: Staphylococcus haemolyticus; test: Antibacterial activity against Staphylococcus haemolyticus OCC 2223 after 18 hrs; format: functional; settings: OCC 2223, 18 h
How it was run: (§2)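 Broth microdilution in Nutrient Broth No. 2. Ethanol stocks were diluted in broth to 0.01–128 µg/ml for triclosan and 0.25–256 µg/ml for glycosides. Overnight 37°C NB2 cultures were diluted 1 in 10^4 in saline and added to the wells. Plates were incubated at 37°C with OD read every 15 min after agitation. MIC was the lowest concentration giving no OD increase at 18 h.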

[13] = system: Staphylococcus saprophyticus; test: Antibacterial activity against Staphylococcus saprophyticus ATCC 15305 after 18 hrs; format: functional; settings: ATCC 15305, 18 h; how it was run: as §2
Streptococcus agalactiae = test: Antibacterial activity against Streptococcus agalactiae OCC 182 after 18 hrs; format: functional; settings: OCC 182, 18 h; how it was run: as §2
Streptococcus pneumoniae [14] = test: Antibacterial activity against Streptococcus pneumoniae 6305 after 18 hrs; format: functional; settings: Streptococcus pneumoniae, 6305, 18 h; how it was run: as §2
Streptococcus pneumoniae [15] = test: Antibacterial activity against Streptococcus pneumoniae ATCC 49619 after 18 hrs; format: functional; settings: ATCC 49619, 18 h; how it was run: as §2
Streptococcus pyogenes = test: Antibacterial activity against Streptococcus pyogenes ATCC 19615 after 18 hrs; format: functional; settings: ATCC 19615, 18 h; how it was run: as §2
Streptococcus viridans = test: Antibacterial activity against Streptococcus viridans OCC 234 after 18 hrs; format: functional; settings: OCC 234, 18 h; how it was run: as §2
[16] = system: Salmonella enterica subsp. enterica serovar Abony; test: Antibacterial activity against Salmonella enterica subspecies enterica serotype Abony NCTC 6017 after 18 hrs; format: functional; settings: NCTC 6017, 18 h; how it was run: as §1
[17] = Antibacterial activity against Salmonella enterica subspecies enterica serotype Arizonae OCC 706 after 18 hrs; format: functional, Salmonella enterica subsp. enterica serovar Arizonae; settings: OCC 706, 18 h; how it was run: as §1
[18] = Antibacterial activity against Salmonella enterica subspecies enterica serotype Dublin OCC 627 after 18 hrs; format: functional, Salmonella enterica subsp. enterica serovar Dublin; settings: OCC 627, 18 h; how it was run: as §1
Salmonella enteritidis = test: Antibacterial activity against Salmonella enterica subspecies enterica serotype Enteritidis 13076 after 18 hrs; format: functional, Salmonella enterica subsp. enterica serovar Enteritidis; settings: Salmonella enterica, 13076, 18 h; how it was run: as §1
[19] = Antibacterial activity against Salmonella enterica subspecies enterica serotype Indiana OCC 597 after 18 hrs; format: functional, Salmonella enterica subsp. enterica serovar Indiana; settings: OCC 597, 18 h; how it was run: as §1
[20] = Antibacterial activity against Salmonella enterica subspecies enterica serotype Infantis OCC 2133 after 18 hrs; format: functional, Salmonella enterica subsp. enterica serovar Infantis; settings: OCC 2133, 18 h; how it was run: as §1
[21] = Antibacterial activity against Salmonella enterica subspecies enterica serotype Nottingham NCTC 7832 after 18 hrs; format: functional, Salmonella enterica subsp. enterica serovar Nottingham; settings: NCTC 7832, 18 h; how it was run: as §1
[22] = Antibacterial activity against Salmonella enterica subspecies enterica serotype Poona NCTC 4840 after 18 hrs; format: functional, Salmonella enterica subsp. enterica serovar Poona; settings: NCTC 4840, 18 h; how it was run: as §1
[23] = Antibacterial activity against Salmonella enterica subspecies enterica serotype Pullorum OCC 273 after 18 hrs; format: functional, Salmonella enterica subsp. enterica serovar Pullorum; settings: OCC 273, 18 h; how it was run: as §1
Salmonella typhimurium = test: Antibacterial activity against Salmonella enterica subspecies enterica serotype typhimurium ATCC 14028 after 18 hrs; format: functional, Salmonella enterica subsp. enterica serovar Typhimurium; settings: ATCC 14028, 18 h; how it was run: as §1
[24] = Antibacterial activity against Salmonella enterica subspecies enterica serotype Virchow NCTC 5742 after 18 hrs; format: functional, Salmonella enterica subsp. enterica serovar Virchow; settings: NCTC 5742, 18 h; how it was run: as §1

With `OC[C@H]1O[C@H](Oc2cc(Cl)ccc2Oc2ccc(Cl)cc2Cl)[C@H](O)[C@@H](O)[C@@H]1O` the MIC (Staphylococcus aureus [1]) was 1 µg/mL (≈ 2.21 µM), the MIC (Staphylococcus aureus [2]) was 1 µg/mL (≈ 2.21 µM) and the MIC (Staphylococcus aureus [3]) was 1 µg/mL (≈ 2.21 µM). For the same compound, the MIC (Staphylococcus aureus [4]) was 1 µg/mL (≈ 2.21 µM), the MIC (Staphylococcus aureus [5]) was 1 µg/mL (≈ 2.21 µM) and the MIC (Staphylococcus aureus [6]) was 1 µg/mL (≈ 2.21 µM). For the same compound, the MIC (Staphylococcus aureus [7]) was 1 µg/mL (≈ 2.21 µM), the MIC (Staphylococcus aureus [8]) was 1 µg/mL (≈ 2.21 µM) and the MIC [9] was 1 µg/mL (≈ 2.21 µM). It also gave an MIC [10] of 1 µg/mL (≈ 2.21 µM), an MIC [11] of 1 µg/mL (≈ 2.21 µM) and an MIC [12] of 1 µg/mL (≈ 2.21 µM). The MIC [13] was 4 µg/mL (≈ 8.86 µM), the MIC (Streptococcus agalactiae) was 128 µg/mL (≈ 283 µM) and the MIC (Streptococcus pneumoniae [14]) was 32 µg/mL (≈ 70.8 µM). For the same compound, the MIC (Streptococcus pneumoniae [15]) was 32 µg/mL (≈ 70.8 µM), the MIC (Streptococcus pyogenes) was 32 µg/mL (≈ 70.8 µM) and the MIC (Streptococcus viridans) was 128 µg/mL (≈ 283 µM). It also gave an MIC [16] of 2 to 8 µg/mL (≈ 4.43 to 17.7 µM), an MIC [17] of 2 to 8 µg/mL (≈ 4.43 to 17.7 µM) and an MIC [18] of 2 to 8 µg/mL (≈ 4.43 to 17.7 µM). For the same compound, the MIC (Salmonella enteritidis) was 2 to 8 µg/mL (≈ 4.43 to 17.7 µM), the MIC [19] was 2 to 8 µg/mL (≈ 4.43 to 17.7 µM) and the MIC [20] was 2 to 8 µg/mL (≈ 4.43 to 17.7 µM). For the same compound, the MIC [21] was 2 to 8 µg/mL (≈ 4.43 to 17.7 µM), the MIC [22] was 2 to 8 µg/mL (≈ 4.43 to 17.7 µM) and the MIC [23] was 2 to 8 µg/mL (≈ 4.43 to 17.7 µM). The MIC (Salmonella typhimurium) was 2 to 8 µg/mL (≈ 4.43 to 17.7 µM) and the MIC [24] was 2 to 8 µg/mL (≈ 4.43 to 17.7 µM).
